What is called CC50 is the concentration that lowers cell viability or growth by half. Read a high CC50 as lower toxicity to the cells.

The values below come from ChEMBL document CHEMBL4043244, “Diverse amide analogs of sulindac for cancer treatment and prevention” (Bioorg Med Chem Lett, 2017).

SMILES strings stand for the structures.

Assay type in all cases: functional
The subject of one experiment is HT-29. The experiment in a line: Growth inhibition of human HT-29 cells after 72 hrs by CellTiter-Glo reagent based assay. The settings on record: HT-29, 72 h. Summed up:
(§1)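 Cancer cell lines (PC3 prostate, HT29 colorectal carcinoma, MDA-MB-231 breast) were screened by quantitative high-throughput screening in whole cells, and CC50 values were derived.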
For orientation: In ATP-based viability assays light output follows the ATP content of the culture.

Another experiment relates to MDA-MB-231. The experiment in a line: Growth inhibition of human MDA-MB-231 cells after 72 hrs by CellTiter-Glo reagent based assay. The following applies: MDA-MB-231, 72 h. Summed up: as §1
The subject of another experiment is PC-3. The experiment in a line: Growth inhibition of human PC3 cells after 72 hrs by CellTiter-Glo reagent based assay. The following applies: PC-3, 72 h. The gist of the method:
as §1

Consider `CC1=C(CC(=O)NCCC(C)C)c2cc(F)ccc2/C1=C\c1ccc([S+](C)[O-])cc1` (stereo unspecified), for which the CC50 with HT-29 is 17.7 µM; in the experiment on MDA-MB-231 it was 27.7 µM; in the experiment on PC-3, 20.2 µM.
`CSc1ccc(/C=C2/C(C)=C(CC(=O)NCc3cccs3)c3cc(F)ccc32)cc1`: the CC50 with HT-29 turned out to be 2.16 µM; in the experiment on MDA-MB-231, 5.66 µM; in the experiment with PC-3, 11 µM.
As for `CSc1ccc(/C=C2/C(C)=C(CC(=O)N(C)CCN(C)S(=O)(=O)c3cccc4ccccc34)c3cc(F)ccc32)cc1`, the CC50 was 16.2 µM in the experiment on HT-29, more than 50 µM with MDA-MB-231 and more than 50 µM in the experiment with PC-3.
Turning to `CC1=C(CC(=O)NCc2ccccc2)c2cc(F)ccc2/C1=C\c1nc2ccccc2s1`, the CC50 was 23.6 µM in the experiment on HT-29, 19.6 µM with MDA-MB-231 and more than 50 µM in the experiment on PC-3.
For `CC1=C(CC(=O)N2CCN(CCCN(C)C)CC2)c2cc(F)ccc2/C1=C\c1ccc([S+](C)[O-])cc1` (stereo unspecified) the same measures were 23.8 µM, 46.2 µM and more than 50 µM.
For `CSc1ccc(/C=C2/C(C)=C(CC(=O)N(C)CCN(C)S(=O)(=O)c3ccccc3)c3cc(F)ccc32)cc1` the same measures were 8.82 µM, more than 50 µM and more than 50 µM.
On to `CC1=C(CC(=O)N(C)CCN(C)C(=O)[C@@H](N)C(C)C)c2cc(F)ccc2/C1=C\c1ccc([S+](C)[O-])cc1` (stereo partly specified), for which the CC50 in the experiment with HT-29 was 30.2 µM; with MDA-MB-231, more than 50 µM; with PC-3 it was more than 50 µM.
Turning to `CSc1ccc(/C=C2/C(C)=C(CC(=O)N3CCN(C)CC3)c3cc(F)ccc32)cc1`, the values for the CC50 in the experiment on HT-29, in the experiment on MDA-MB-231 and in the experiment on PC-3 were 4.29 µM, 11.5 µM and 13.4 µM, respectively.
For `CCN1CCC[C@H]1CNC(=O)CC1=C(C)/C(=C/c2ccc(SC)cc2)c2ccc(F)cc21` the same measures were 1.16 µM, 3.72 µM and 4.64 µM.
`CSc1ccc(/C=C2/C(C)=C(CC(=O)N(C)CCN(C)S(=O)(=O)c3ccc4ccccc4c3)c3cc(F)ccc32)cc1`: the CC50 with HT-29 is 35.3 µM; with MDA-MB-231, more than 50 µM; in the experiment on PC-3 it was more than 50 µM.
With `CC1=C(CC(=O)N(C)CCN(C)S(=O)(=O)c2cccc3ccccc23)c2cc(F)ccc2/C1=C\c1ccc([S+](C)[O-])cc1` (stereo unspecified), the CC50 in the experiment on HT-29 was determined as 3.99 µM; in the experiment with MDA-MB-231, 29.1 µM; in the experiment with PC-3 it was 8.96 µM.
For `CSc1ccc(/C=C2/C(C)=C(CC(=O)NCc3ccccc3)c3cc(F)ccc32)cc1` the same measures were 1.52 µM, 3.61 µM and 16.4 µM.
Take `CSc1ccc(/C=C2/C(C)=C(CC(=O)NCCC3CCCN3C)c3cc(F)ccc32)cc1` (stereo unspecified): the CC50 with HT-29 amounted to 1.41 µM; in the experiment with MDA-MB-231, 3.75 µM; in the experiment on PC-3, 4.33 µM.
For `CCN1CCC[C@H]1CNC(=O)CC1=C(C)/C(=C/c2ccc([S+](C)[O-])cc2)c2ccc(F)cc21` (stereo partly specified) the same measures were 19 µM, more than 50 µM and more than 50 µM.
For `CC1=C(CC(=O)NCCN(C)C)c2cc(F)ccc2/C1=C\c1ccncc1` the same measures were 6.89 µM, 18.1 µM and 28.9 µM.
For `COC(=O)[C@H](C)NC(=O)CC1=C(C)/C(=C/c2ccc(SC)cc2)c2ccc(F)cc21` the same measures were 23.9 µM, 38.9 µM and more than 50 µM.
As to `CC1=C(CC(=O)N(C)CCN(C)S(=O)(=O)c2ccc3ccccc3c2)c2cc(F)ccc2/C1=C\c1ccc([S+](C)[O-])cc1` (stereo unspecified), the CC50 in the experiment with HT-29 stood at 6.35 µM; in the experiment on MDA-MB-231, 32.1 µM; in the experiment on PC-3, 7.52 µM.
Turning to `CC1=C(CC(=O)NCCN(C)C)c2cc(F)ccc2/C1=C\c1ccc(S(C)(=O)=O)cc1`, the CC50 was 12.7 µM with HT-29, 37.5 µM with MDA-MB-231 and more than 50 µM in the experiment on PC-3.
Turning to `CC1=C(CC(=O)NCc2ccco2)c2cc(F)ccc2/C1=C\c1ccc([S+](C)[O-])cc1` (stereo unspecified), the CC50 with HT-29 is 1 µM; in the experiment on MDA-MB-231, 2.73 µM; with PC-3, more than 50 µM.
For `CSc1ccc(/C=C2/C(C)=C(CC(=O)N3CCNCC3)c3cc(F)ccc32)cc1`, in that order: 2.47 µM, 3.69 µM and 6.5 µM.
For the molecule `CSc1ccc(/C=C2/C(C)=C(CC(=O)NCCN3CCNCC3)c3cc(F)ccc32)cc1`, the results for the CC50 in the experiment on HT-29, in the experiment with MDA-MB-231 and in the experiment with PC-3 were 2.98 µM, 7.66 µM and 6.66 µM, respectively.
For `CSc1ccc(/C=C2/C(C)=C(CC(=O)N(C)CCN(C)S(=O)(=O)c3cccc4c(N(C)C)cccc34)c3cc(F)ccc32)cc1` the same measures were more than 50 µM, more than 50 µM and more than 50 µM.
For `CSc1ccc(/C=C2/C(C)=C(CC(=O)NCCN3CCCC3)c3cc(F)ccc32)cc1`, in that order: 1.81 µM, 3.78 µM and 5.27 µM.
For `CCS(=O)(=O)N(C)CCN(C)C(=O)CC1=C(C)/C(=C/c2ccc(SC)cc2)c2ccc(F)cc21` the same measures were 4.2 µM, 10.1 µM and 14.3 µM.
Regarding `CSc1ccc(/C=C2/C(C)=C(CC(=O)NCc3cccnc3)c3cc(F)ccc32)cc1`, the CC50 in the experiment with HT-29 stood at 4.83 µM; in the experiment with MDA-MB-231 it was 7.36 µM; with PC-3, 18.5 µM.
For `CSc1ccc(/C=C2/C(C)=C(CC(=O)NCCN3CCCCC3)c3cc(F)ccc32)cc1` the same measures were 1.65 µM, 5.42 µM and 5.36 µM.
For `CSc1ccc(/C=C2/C(C)=C(CC(=O)NCCC(C)C)c3cc(F)ccc32)cc1` the same measures were more than 50 µM, more than 50 µM and more than 50 µM.
For `CC1=C(CC(=O)N(C)CCN(C)S(=O)(=O)c2ccc(C)cc2)c2cc(F)ccc2/C1=C\c1ccc([S+](C)[O-])cc1` (stereo unspecified), in that order: 6.18 µM, 17.8 µM and 11 µM.
In the case of `CC1=C(CC(=O)N2CCC[C@H]2CN2CCCC2)c2cc(F)ccc2/C1=C\c1ccc([S+](C)[O-])cc1` (stereo partly specified), the CC50 with HT-29 is 20.2 µM; with MDA-MB-231, more than 50 µM; in the experiment on PC-3, more than 50 µM.
Turning to `CC1=C(CC(=O)N(C)CCN(C)S(=O)(=O)c2ccccc2)c2cc(F)ccc2/C1=C\c1ccc([S+](C)[O-])cc1` (stereo unspecified), the CC50 was determined as 6.09 µM in the experiment on HT-29, 12.2 µM in the experiment on MDA-MB-231 and 8.2 µM with PC-3.
As for `COc1cc(/C=C2/C(C)=C(CC(=O)NCCC(C)C)c3cc(F)ccc32)cc(OC)c1OC`, the results for the CC50 with HT-29, in the experiment with MDA-MB-231 and in the experiment on PC-3 were 5.24 µM, 8.73 µM and 8.2 µM, respectively.
Consider `CC1=C(CC(=O)N2CCN(c3ccncc3)CC2)c2cc(F)ccc2/C1=C\c1ccc([S+](C)[O-])cc1` (stereo unspecified), for which the CC50 in the experiment with HT-29 came to 9.2 µM; in the experiment with MDA-MB-231, 22.7 µM; in the experiment with PC-3 it was 21.9 µM.
For `CC1=C(CC(=O)NCCC(C)C)c2cc(F)ccc2/C1=C\c1nc2ccccc2s1`, in that order: more than 50 µM, 24.2 µM and more than 50 µM.
For `CSc1ccc(/C=C2/C(C)=C(CC(=O)NCc3ccco3)c3cc(F)ccc32)cc1` the same measures were 2.08 µM, 3.4 µM and 13 µM.
For `CSc1ccc(/C=C2/C(C)=C(CC(=O)N(C)CCN(C)S(=O)(=O)c3ccc(C)cc3)c3cc(F)ccc32)cc1`, in that order: 12.9 µM, more than 50 µM and more than 50 µM.
As to `COC(=O)[C@@H](C)NC(=O)CC1=C(C)/C(=C/c2ccc(SC)cc2)c2ccc(F)cc21`, the values for the cytotoxic concentration (CC50) in the experiment with HT-29, with MDA-MB-231 and in the experiment on PC-3 were 16.2 µM, 32 µM and 44.2 µM, respectively.
For `CSc1ccc(/C=C2/C(C)=C(CC(=O)NN3CCN(C)CC3)c3cc(F)ccc32)cc1` the same measures were 1.64 µM, 4.1 µM and 4.45 µM.
For `CSc1ccc(/C=C2/C(C)=C(CC(=O)N(C)CCN(C)C(=O)[C@@H](N)C(C)C)c3cc(F)ccc32)cc1`, in that order: 3.72 µM, 7.33 µM and 7.08 µM.
For `CC1=C(CC(=O)N2CCC(N3CCCCC3)CC2)c2cc(F)ccc2/C1=C\c1ccc([S+](C)[O-])cc1` (stereo unspecified), in that order: more than 50 µM, more than 50 µM and more than 50 µM.
With `CSc1ccc(/C=C2/C(C)=C(CC(=O)NCc3ccccn3)c3cc(F)ccc32)cc1`, the figures for the CC50 with HT-29, in the experiment on MDA-MB-231 and with PC-3 were 10.3 µM, 13.7 µM and 13.6 µM, respectively.
For `CC1=C(CC(=O)N(C)CCN(C)S(=O)(=O)c2cccc3c(N(C)C)cccc23)c2cc(F)ccc2/C1=C\c1ccc([S+](C)[O-])cc1` (stereo unspecified), the CC50 in the experiment with HT-29 was 10.6 µM; in the experiment with MDA-MB-231, more than 50 µM; in the experiment with PC-3, 9.2 µM.
For `COC(=O)[C@H](Cc1cnc[nH]1)NC(=O)CC1=C(C)/C(=C/c2ccc(SC)cc2)c2ccc(F)cc21` the same measures were 23 µM, more than 50 µM and more than 50 µM.
Regarding `CCS(=O)(=O)N(C)CCN(C)C(=O)CC1=C(C)/C(=C/c2ccc([S+](C)[O-])cc2)c2ccc(F)cc21` (stereo unspecified), the results for the CC50 in the experiment on HT-29, in the experiment with MDA-MB-231 and in the experiment on PC-3 were 42.6 µM, more than 50 µM and more than 50 µM, respectively.
With `CC1=C(CC(=O)NCc2ccco2)c2cc(F)ccc2/C1=C\c1nc2ccccc2s1`, the results for the CC50 in the experiment on HT-29, in the experiment on MDA-MB-231 and in the experiment on PC-3 were 5.48 µM, 6.7 µM and 26.4 µM, respectively.
For the molecule `CSc1ccc(/C=C2/C(C)=C(CC(=O)N3CCC(N4CCCCC4)CC3)c3cc(F)ccc32)cc1`, the values for the CC50 with HT-29, in the experiment on MDA-MB-231 and in the experiment on PC-3 were 1.06 µM, 2.61 µM and 4.06 µM, respectively.
For `CC1=C(CC(=O)N(C)CCN(C)S(C)(=O)=O)c2cc(F)ccc2/C1=C\c1ccc([S+](C)[O-])cc1` (stereo unspecified) the same measures were 12.4 µM, 12.5 µM and 42.6 µM.
For `CSc1ccc(/C=C2/C(C)=C(CC(=O)N(C)CCN(C)S(C)(=O)=O)c3cc(F)ccc32)cc1`, in that order: 4.04 µM, 11.6 µM and 15.5 µM.
